Drawing on ChEMBL document CHEMBL1156229, “Pharmacophore development and application toward the identification of novel, small-molecule autotaxin inhibitors” (J Med Chem, 2010), this text covers IC50 and inhibition for 52 molecules.

Assay [1] deals with T1, Autotaxin (Homo sapiens, UniProt Q13822). The assay can be described thus: Inhibition of human recombinant C-terminal FLAG-tagged autotaxin expressed in baculovirus-infected Sf9 cells assessed as FS-3 hydrolysis. An outline of the steps:
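Dose response: final inhibitor 30, 10, 3, 1, 0.3, 0.1, 0.03 μM, plus 0.01 and 0.003 μM for some compounds; purified human ATX 8.3 nM, 1 μM FS-3, 30 μM fatty acid free BSA, Tris pH 8 buffer, 37 °C. Fluorescence ex 485/em 538 every 2 min; percent activity vs vehicle at 1 h after no-ATX background subtraction; mean of three wells.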

In assay [2] the target is T1, Autotaxin. In words: Inhibition of human recombinant C-terminal FLAG-tagged autotaxin expressed in baculovirus-infected Sf9 cells assessed as FS-3 hydrolysis at 10 uM relative to control. A digest of the protocol: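 Single-dose screen: inhibitor 10 μM final, purified recombinant human ATX 8.3 nM, FS-3 1 μM, fatty acid free BSA 30 μM in Tris pH 8 buffer (1 mM MgCl2, 1 mM CaCl2, 3 mM KCl, 140 mM NaCl), 37 °C. Fluorescence (ex 485/em 538) read every 2 min; percent activity vs vehicle after no-ATX subtraction at 1 h; mean ± SD of three wells.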

As usually defined, the IC50 is the point on the concentration scale where inhibition reaches its midpoint. What is called inhibition is the relative decrease from the control value, in per cent.

Regarding `Nc1ccc2cc(S(=O)(=O)O)cc(O)c2c1/N=N/c1ccc(-c2ccc(/N=N/c3c(S(=O)(=O)O)cc4cc(S(=O)(=O)O)c(/N=N/c5ccc([N+](=O)[O-])cc5)c(N)c4c3O)cc2)cc1`, the IC50 on Autotaxin [1] was 17.4 µM. The inhibition on Autotaxin [2] turned out to be 57%.

Turning to `O=S(=O)([O-])c1cccc2c1c(Nc1ccccc1)cc1c2nc2cc(S(=O)(=O)O)c(Nc3ccccc3)cc2[n+]1-c1ccccc1`, at Autotaxin [1], the IC50 amounted to 9.3 µM. Also, the inhibition at Autotaxin [2] turned out to be 51%.

As to `Cc1cc(/C(=C2C=C/C(=N\c3ccc(S(=O)(=O)O)cc3)C=C\2)c2ccc(Nc3ccc(S(=O)(=O)O)cc3)cc2)cc(S(=O)(=O)O)c1N`, on Autotaxin [1], the IC50 worked out at 8.7 µM. For the same molecule, at Autotaxin [2], the inhibition turned out to be 55%.

Consider `COc1cc(/N=N/c2ccc3cc(S(=O)(=O)O)cc(S(=O)(=O)O)c3c2)ccc1/N=N/c1ccc(NC(=O)c2ccc(NC(=O)c3ccccc3)cc2)cc1C`, for which, on Autotaxin [1], the IC50 amounted to 1.7 µM. The inhibition on Autotaxin [2] came out at 77%.

In the case of `Cc1ccccc1/N=N/c1c(S(=O)(=O)O)cc2cc(NC(=O)Nc3ccc4c(O)c(/N=N/c5ccc6cc(S(=O)(=O)O)ccc6c5)c(S(=O)(=O)O)cc4c3)ccc2c1O`, the 50% inhibitory concentration (IC50) at Autotaxin [1] turned out to be 11.6 µM. Besides, at Autotaxin [2], the inhibition was determined as 71%.

Consider `Nc1c(S(=O)(=O)O)cc2cc(S(=O)(=O)O)ccc2c1/N=N/c1ccc(-c2ccc(/N=N/c3c(N)c(S(=O)(=O)O)cc4cc(S(=O)(=O)O)ccc34)c(S(=O)(=O)O)c2)cc1`, for which the IC50 at Autotaxin [1] is 12.6 µM. On Autotaxin [2], the inhibition was found to be 51%.

As for `COc1ccccc1/N=N/c1c(S(=O)(=O)O)cc2cc(NC(=O)Nc3ccc4c(O)c(/N=N/c5c(N)ccc6cc(S(=O)(=O)O)ccc56)c(S(=O)(=O)O)cc4c3)ccc2c1O`, the IC50 on Autotaxin [1] turned out to be 11.6 µM. In addition, at Autotaxin [2], the inhibition was 84%.

Take `Cc1cc(-c2ccc(/N=N/c3c(N)c(S(=O)(=O)O)cc4cc(S(=O)(=O)O)ccc34)c(C)c2)ccc1/N=N/c1cc(S(=O)(=O)O)c2ccccc2c1N`: the IC50 on Autotaxin [1] amounted to 13.4 µM. On Autotaxin [2], the inhibition was 68%.

On to `Nc1c(/N=N/c2ccc(-c3ccc(/N=N/c4c(S(=O)(=O)O)cc5cc(S(=O)(=O)O)c(/N=N/c6ccccc6)c(O)c5c4N)cc3)cc2)ccc2c(S(=O)(=O)O)cccc12`, for which the IC50 on Autotaxin [1] is 2.42 µM. Further, the inhibition on Autotaxin [2] was 75%.

As for `COc1ccc(NS(=O)(=O)c2ccc(NC(CNC(C)S(=O)(=O)O)S(=O)(=O)O)cc2)cc1` (centres undefined), on Autotaxin [2], the inhibition was found to be 4%.

As to `O=C1c2ccc(S(=O)(=O)O)cc2C(=O)c2c(Nc3ccccc3)ccc(Nc3ccc(S(=O)(=O)O)cc3)c21`, on Autotaxin [2], the inhibition turned out to be 6%.

Turning to `CC(=O)Nc1cc(/N=N/c2ccc(NC(=O)c3ccc(N)cc3)cc2C)c(S(=O)(=O)O)cc1/N=N/c1ccc(/N=N/c2ccc(S(=O)(=O)O)cc2)cc1`, the IC50 on Autotaxin [1] came to 5.4 µM. The inhibition on Autotaxin [2] stood at 74%.

With `O=C(Nc1ccc2c(O)c(/N=N/c3ccccc3)c(S(=O)(=O)O)cc2c1)Nc1ccc2c(O)c(/N=N/c3ccc4cc(S(=O)(=O)O)ccc4c3)c(S(=O)(=O)O)cc2c1`, the 50% inhibitory concentration (IC50) on Autotaxin [1] is 19.1 µM. The inhibition on Autotaxin [2] turned out to be 61%.

For the molecule `O=C(Nc1ccc2c(O)cc(S(=O)(=O)O)cc2c1)Nc1ccc2c(O)cc(S(=O)(=O)O)cc2c1`, the inhibition on Autotaxin [2] came out at 11%.

Consider `O=S(=O)(O)c1ccccc1/C=N/NC(=S)N/N=C/c1ccccc1S(=O)(=O)O`, for which the inhibition on Autotaxin [2] is 1%.

Consider `COc1ccc(/C=N/NC(=N)C(=N)N/N=C/c2ccc(OC)c(S(=O)(=O)O)c2)cc1S(=O)(=O)O`, for which the inhibition at Autotaxin [2] was determined as 8%.

As to `Nc1ccc2cc(S(=O)(=O)O)cc(O)c2c1/N=N/c1ccc(NC(=O)c2ccc(C(=O)Nc3ccc(/N=N/c4c(N)ccc5cc(S(=O)(=O)O)cc(O)c45)c(S(=O)(=O)O)c3)cc2)cc1S(=O)(=O)O`, at Autotaxin [1], the 50% inhibitory concentration (IC50) came out at 9.8 µM. Moreover, at Autotaxin [2], the inhibition was determined as 52%.

For `Nc1ccc(NC(=O)c2ccc(C(=O)Nc3ccc4c(O)cc(S(=O)(=O)O)cc4c3)cc2)cc1`, the inhibition at Autotaxin [2] was determined as 20%.

In the case of `Nc1ccc(C(=O)Nc2ccc(NC(=O)Nc3ccc(NC(=O)c4ccc(N)cc4)c(S(=O)(=O)O)c3)cc2S(=O)(=O)O)cc1`, the inhibition at Autotaxin [2] was determined as 12%.

In the case of `Cc1ccc(Nc2cccc3c2C(=O)c2cccc(Nc4ccc(C)c(S(=O)(=O)O)c4)c2C3=O)cc1S(=O)(=O)O`, the inhibition on Autotaxin [2] came out at 4%.

As for `O=C1Nc2ccc(S(=O)(=O)O)cc2/C1=N/Nc1ccccc1[N+](=O)[O-]`, at Autotaxin [2], the inhibition is 8%.

`O=C(Nc1ccc2cc(S(=O)(=O)O)cc(O)c2c1)Nc1ccc2cc(S(=O)(=O)O)cc(O)c2c1`: the inhibition at Autotaxin [2] was -6%.

`O=C(Nc1cccc(C(=O)Nc2ccc(S(=O)(=O)O)c3cc(S(=O)(=O)O)cc(S(=O)(=O)O)c23)c1)Nc1cccc(C(=O)Nc2cccc3c(S(=O)(=O)O)c(S(=O)(=O)O)cc(S(=O)(=O)O)c23)c1`: the inhibition on Autotaxin [2] amounted to 27%.

Regarding `O=C(Nc1ccc2c(O)cc(S(=O)(=O)O)cc2c1)Nc1ccc2c(O)c(/N=N/c3ccc4cc(S(=O)(=O)O)ccc4c3)c(S(=O)(=O)O)cc2c1`, the inhibition on Autotaxin [2] worked out at 36%.

With `O=C(O)c1ccccc1-c1c2cc/c(=N\c3ccccc3)cc-2oc2cc(Nc3ccc(S(=O)(=O)O)cc3)ccc12`, the inhibition at Autotaxin [2] is 27%.

Consider `O=C1/C(=C2\Nc3ccc(S(=O)(=O)O)cc3C2=O)Nc2ccc(S(=O)(=O)O)cc21`, for which the inhibition on Autotaxin [2] is 12%.

Turning to `COc1cc(/N=N/c2cccc(S(=O)(=O)O)c2)ccc1NC(=O)Nc1ccc(/N=N/c2ccc(O)c(C(=O)O)c2)cc1`, on Autotaxin [2], the inhibition stood at 21%.

Consider `N=C(N/N=C/c1ccccc1S(=O)(=O)O)C(=N)N/N=C/c1ccccc1S(=O)(=O)O`, for which the inhibition on Autotaxin [2] came out at 5%.

For `Cc1cc(/N=N/c2ccc(/C=C/c3ccc(/N=N/c4cc(C)c(N)c(/N=N/c5ccc(S(=O)(=O)O)cc5)c4N)cc3S(=O)(=O)O)c(S(=O)(=O)O)c2)c(N)c(/N=N/c2ccc(S(=O)(=O)O)cc2)c1N`, the inhibition on Autotaxin [2] amounted to 35%.

Turning to `CC(=O)Nc1cc(S(=O)(=O)O)cc2cc(S(=O)(=O)O)c(/N=N/c3ccc(C(=O)Nc4ccc5cc(S(=O)(=O)O)ccc5c4)cc3)c(O)c12`, the inhibition on Autotaxin [2] worked out at 29%.

Turning to `O=C(O)c1cc(O)c(O)c(OC(=O)c2cc(O)c(O)c(O)c2CNc2ccc3cc(S(=O)(=O)O)cc(S(=O)(=O)O)c3c2)c1`, the inhibition on Autotaxin [2] was found to be 2%.

In the case of `Nc1ccc2c(O)c(/N=N/c3ccc(-c4ccc(/N=N/c5c(S(=O)(=O)O)cc6cc(S(=O)(=O)O)c(/N=N/c7cc(O)ccc7O)c(N)c6c5O)cc4)cc3)c(S(=O)(=O)O)cc2c1`, the inhibition on Autotaxin [2] was 1%.

Consider `O=C(Nc1ccc(S(=O)(=O)c2ccc(NC(=O)Nc3ccc4cc(S(=O)(=O)O)ccc4c3)cc2)cc1)Nc1ccc2cc(S(=O)(=O)O)ccc2c1`, for which the inhibition on Autotaxin [2] worked out at 43%.

For `O=C(N/N=C/c1ccccc1S(=O)(=O)O)N/N=C/c1ccccc1S(=O)(=O)O`, the inhibition on Autotaxin [2] was -5%.

Consider `O=C(Nc1cc(O)ccc1Oc1cc(O)c(O)cc1S(=O)(=O)O)Nc1cc(O)ccc1Oc1cc(O)c(O)cc1S(=O)(=O)O`, for which the inhibition on Autotaxin [2] stood at 0%.

With `O=C(N/N=C/c1ccc(O)c(S(=O)(=O)O)c1)N/N=C/c1ccc(O)c(S(=O)(=O)O)c1`, at Autotaxin [2], the inhibition worked out at 6%.

`Nc1cc(C(=O)Nc2ccc(S(=O)(=O)O)cc2)ccc1C(=O)Nc1ccc(S(=O)(=O)O)cc1`: the inhibition on Autotaxin [2] was -2%.

Turning to `Nc1cccc(/N=N/c2c(S(=O)(=O)O)cc3cc(Nc4ccc5c(O)c(/N=N/c6cccc(N)c6)c(S(=O)(=O)O)cc5c4)ccc3c2O)c1`, at Autotaxin [2], the inhibition was found to be 33%.

With `O=C(N/N=C/c1ccccc1S(=O)(=O)O)C(=O)N/N=C/c1ccccc1S(=O)(=O)O`, on Autotaxin [2], the inhibition is -2%.

Consider `CC(=O)Nc1ccc(/N=N/c2c(S(=O)(=O)O)cc3cc(NC(=O)Nc4ccc5c(O)c(/N=N/c6ccccc6)c(S(=O)(=O)O)cc5c4)ccc3c2O)cc1`, for which the inhibition at Autotaxin [2] was 17%.

Take `Nc1cc(N)c(/N=N/c2cccc3c(S(=O)(=O)O)cccc23)cc1/N=N/c1cc([N+](=O)[O-])ccc1O`: on Autotaxin [2], the inhibition stood at 19%.

For the molecule `O=C(CC(C(=O)O)S(=O)(=O)O)Nc1ccc(S(=O)(=O)c2ccc(NC(=O)CC(C(=O)O)S(=O)(=O)O)cc2)cc1` (centres undefined), the inhibition on Autotaxin [2] was determined as 1%.

For `COc1cc(/N=N/c2ccc(/N=N/c3cc(S(=O)(=O)O)ccc3S(=O)(=O)O)c(C)c2)c(C)cc1/N=N/c1ccc(NC(=O)c2ccc(N)cc2)cc1C`, the inhibition on Autotaxin [2] is 39%.

For the molecule `Cc1cc(C(O)(c2ccc(Nc3ccccc3)cc2)c2ccc(Nc3ccc(S(=O)(=O)O)cc3)cc2)ccc1N` (centres undefined), the inhibition at Autotaxin [2] was 65%.

`O=C(N/N=C/c1ccc(O)c(S(=O)(=O)O)c1)C(=O)N/N=C/c1ccc(O)c(S(=O)(=O)O)c1`: at Autotaxin [2], the inhibition stood at 5%.

As for `COc1ccc(/C=N/NC(=O)N/N=C/c2ccc(OC)c(S(=O)(=O)O)c2)cc1S(=O)(=O)O`, the inhibition on Autotaxin [2] amounted to 2%.

On to `O=C(Nc1ccc2c(O)c(/N=N/c3ccccc3)c(S(=O)(=O)O)cc2c1)Nc1ccc2c(O)c(/N=N/c3ccccc3)c(S(=O)(=O)O)cc2c1`, for which the inhibition on Autotaxin [2] was 23%.

Take `Cc1ccc(C(=O)Nc2ccc(S(=O)(=O)[O-])c3cc(S(=O)(=O)O)cc(S(=O)(=O)[O-])c23)cc1NC(=O)c1cccc(NC(=O)Nc2cccc(C(=O)Nc3cc(C(=O)Nc4ccc(S(=O)(=O)O)c5cc(S(=O)(=O)O)cc(S(=O)(=O)O)c45)ccc3C)c2)c1.Cc1ccc(C)c2c1c(NCCCCCCNc1cc(C)[n+](C)c3c(C)ccc(C)c13)cc(C)[n+]2C`: at Autotaxin [2], the inhibition was 6%.

Consider `Nc1cccc(/N=N/c2c(S(=O)(=O)O)cc3cc(NC(=O)Nc4ccc5c(O)c(/N=N/c6cccc(N)c6)c(S(=O)(=O)O)cc5c4)ccc3c2O)c1`, for which the inhibition at Autotaxin [2] was 32%.

Regarding `O=C(Nc1ccc2cc(S(=O)(=O)O)ccc2c1)c1ccc([N+](=O)[O-])cc1`, the inhibition on Autotaxin [2] was -1%.

As for `COc1cc(/N=N/c2c(C)cc(C)cc2S(=O)(=O)O)c(C)cc1/N=N/c1c(S(=O)(=O)O)cc2cc(Nc3ccccc3)ccc2c1O`, on Autotaxin [2], the inhibition was found to be 2%.

In the case of `O=S(=O)(O)c1ccc(O)c(/N=N/C=N/Nc2cc(S(=O)(=O)O)ccc2O)c1`, the inhibition at Autotaxin [2] is -1%.
